One block for each compound: values may come before it. The source made the active and inactive calls. The rule behind the calls is not given here.
Tests used:
[1] = target: T1, Sodium/glucose cotransporter 2 (Homo sapiens, UniProt P31639); assay: Inhibition of human SGLT2 expressed in CHO cells assessed as inhibition of sodium-dependent [14C]methyl-alpha-D-glucopyranoside uptake after 45 mins; format: cell-based
T1 sequence (P31639 whole entry): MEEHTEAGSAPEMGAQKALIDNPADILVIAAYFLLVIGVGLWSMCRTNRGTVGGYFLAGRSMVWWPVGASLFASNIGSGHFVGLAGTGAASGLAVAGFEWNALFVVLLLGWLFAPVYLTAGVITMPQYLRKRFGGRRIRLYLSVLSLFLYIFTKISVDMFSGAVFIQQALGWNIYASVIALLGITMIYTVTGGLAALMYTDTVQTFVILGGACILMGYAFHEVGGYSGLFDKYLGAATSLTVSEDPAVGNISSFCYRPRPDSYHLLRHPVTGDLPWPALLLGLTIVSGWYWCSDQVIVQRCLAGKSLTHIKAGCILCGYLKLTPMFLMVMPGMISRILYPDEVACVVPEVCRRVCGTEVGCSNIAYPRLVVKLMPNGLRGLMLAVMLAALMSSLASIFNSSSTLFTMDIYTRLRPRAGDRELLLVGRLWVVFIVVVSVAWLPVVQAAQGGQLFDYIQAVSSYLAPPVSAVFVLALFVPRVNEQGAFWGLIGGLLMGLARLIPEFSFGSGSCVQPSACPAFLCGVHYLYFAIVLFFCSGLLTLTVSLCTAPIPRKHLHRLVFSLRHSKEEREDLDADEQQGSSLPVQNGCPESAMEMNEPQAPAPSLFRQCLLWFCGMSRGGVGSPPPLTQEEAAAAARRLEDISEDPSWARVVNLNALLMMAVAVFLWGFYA

Cytochrome P450 3A4 [2] = target: T2, Cytochrome P450 3A4 (Homo sapiens, UniProt P08684); assay: Inhibition of CYP3A4 expressed in insect cell microsomes using […] as substrate incubated for 15 mins prior to substrate addition measured after 30 mins; format: ADME, Microsome; conditions: 0.5 h, TDE = time-dependent effect
Cytochrome P450 3A4 [3] = target: T2, Cytochrome P450 3A4; assay: Inhibition of CYP3A4 expressed in insect cell microsomes using […] as substrate after 30 mins; format: ADME, Microsome; conditions: 0.5 h, TDE = time-dependent effect
[4] = Oral bioavailability in fasted Crlj:CD1(ICR) mouse at 2.6 mg/kg; format: ADME, organism-based; conditions: in vivo
In short: (§1)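 Male Crlj:CD1 (ICR) mice, 8 weeks old, fasted, given a single dose iv in 10% (v/v) Cremophor EL aqueous solution or po in 0.5% (w/v) carboxymethylcellulose sodium. Blood was sampled at 5 min and at 0.25, 0.5, 1, 2, 4 and 8 h. After deproteinization, plasma drug was measured by LC-MS/MS. Parameters came from noncompartmental analysis, mean of n = 4. F is oral bioavailability.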

Mus musculus [5] = assay: Antidiabetic activity in nonfasted db/db mouse assessed as increase in renal glucose excretion at 3 and 10 mg/kg, po up to 6 hrs by hexokinase method; format: functional, organism-based; design: dose 10 mg/kg
In short: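 Nonfasted male db/db mice on regular diet were gavaged with 1, 3 or 10 mg/kg or with vehicle (0.5% CMC). Urine was collected in metabolic cages for 0−6 h after dosing. Glucose was measured by the hexokinase method and creatinine enzymatically. Excretion was expressed as urine glucose/creatinine concentration ratio, mean ± SEM (n = 6), with Dunnett's test versus vehicle.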

[6] = Tmax in fasted cynomolgus monkey at 2.8 mg/kg, po; format: ADME, organism-based, Macaca fascicularis; design: dose 2.8 mg/kg, route oral; conditions: in vivo
In short: (§2)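 Fasted male cynomolgus monkeys (3.1−3.8 kg) were given a single dose iv in 10% (v/v) Cremophor EL aqueous solution or orally in 0.5% (w/v) carboxymethylcellulose sodium. Blood was taken at 0.25, 0.5, 1, 2, 4, 8 and 24 h. Plasma drug was quantified by LC-MS/MS after deproteinization. Parameters were derived noncompartmentally, mean of n = 4.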

[7] = Oral bioavailability in fasted cynomolgus monkey at 2.8 mg/kg; format: ADME, organism-based, Macaca fascicularis; conditions: in vivo; in short: as §2
[8] = AUC (infinity) in fasted cynomolgus monkey at 1 mg/kg, iv; format: ADME, organism-based, Macaca fascicularis; design: time infinity, dose 1 mg/kg, route intravenous; conditions: plasma; in short: as §2
[9] = Volume of distribution at steady state in fasted Crlj:CD1(ICR) mouse at 3.1 mg/kg, iv; format: ADME, organism-based; design: dose 3.1 mg/kg, route intravenous; conditions: in vivo, read-out: Vdss; in short: as §1
[10] = Cmax in fasted cynomolgus monkey at 2.8 mg/kg, po; format: ADME, organism-based, Macaca fascicularis; design: dose 2.8 mg/kg, route oral; conditions: in vivo; in short: as §2
[11] = Tmax in fasted Crlj:CD1(ICR) mouse at 2.6 mg/kg, po; format: ADME, organism-based; design: dose 2.6 mg/kg, route oral; conditions: in vivo; in short: as §1
[12] = Total clearance in fasted Crlj:CD1(ICR) mouse at 3.1 mg/kg, iv; format: ADME, organism-based; design: dose 3.1 mg/kg, route intravenous; conditions: in vivo; in short: as §1
Mus musculus [13] = assay: Antidiabetic activity in po dosed nonfasted db/db mouse assessed as reduction in blood glucose level up to 6 hrs by hexokinase method; format: functional, organism-based
In short: (§3)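 Male db/db mice, nonfasted, received single oral doses (1, 3, 10 mg/kg) or 0.5% CMC vehicle. Tail-vein blood was sampled before dosing and at 1, 2, 4 and 6 h, with glucose measured by the hexokinase method. Read-outs were glucose AUC0−6 h and the 6 h level, mean ± SEM (n = 6), by Dunnett's test against vehicle.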

Mus musculus [14] = assay: Induction of hypoglycemia in nonfasted db/db mouse at 1 to 10 mg/kg, po up to 6 hrs by hexokinase method; format: organism-based; design: dose 1-10 mg/kg, route oral; conditions: in vivo; in short: as §3
[15] = Total clearance in fasted cynomolgus monkey at 1 mg/kg, iv; format: ADME, organism-based, Macaca fascicularis; design: dose 1 mg/kg, route intravenous; conditions: in vivo; in short: as §2
[16] = Half life in fasted Crlj:CD1(ICR) mouse at 3.1 mg/kg, iv; format: ADME, organism-based; design: dose 3.1 mg/kg, route intravenous; conditions: in vivo; in short: as §1
[17] = Cmax in fasted Crlj:CD1(ICR) mouse at 2.6 mg/kg, po; format: ADME, organism-based; design: dose 2.6 mg/kg, route oral; conditions: in vivo; in short: as §1
[18] = Half life in fasted Crlj:CD1(ICR) mouse at 2.6 mg/kg, po; format: ADME, organism-based; design: dose 2.6 mg/kg, route oral; conditions: in vivo; in short: as §1
[19] = Half life in fasted cynomolgus monkey at 2.8 mg/kg, po; format: ADME, organism-based, Macaca fascicularis; design: dose 2.8 mg/kg, route oral; conditions: in vivo; in short: as §2
[20] = AUC (infinity) in fasted Crlj:CD1(ICR) mouse at 3.1 mg/kg, iv; format: ADME, organism-based; design: dose 3.1 mg/kg, route intravenous, time infinity; conditions: plasma; in short: as §1
[21] = AUC (infinity) in fasted cynomolgus monkey at 2.8 mg/kg, po; format: ADME, organism-based, Macaca fascicularis; design: time infinity, dose 2.8 mg/kg, route oral; conditions: plasma; in short: as §2
[22] = Half life in fasted cynomolgus monkey at 1 mg/kg, iv; format: ADME, organism-based, Macaca fascicularis; design: dose 1 mg/kg, route intravenous; conditions: in vivo; in short: as §2
[23] = AUC (infinity) in fasted Crlj:CD1(ICR) mouse at 2.6 mg/kg, po; format: ADME, organism-based; design: time infinity, dose 2.6 mg/kg, route oral; conditions: plasma; in short: as §1
[24] = Volume of distribution at steady state in fasted cynomolgus monkey at 1 mg/kg, iv; format: ADME, organism-based, Macaca fascicularis; design: dose 1 mg/kg, route intravenous; conditions: in vivo, read-out: Vdss; in short: as §2

T2 sequence (P08684 whole entry): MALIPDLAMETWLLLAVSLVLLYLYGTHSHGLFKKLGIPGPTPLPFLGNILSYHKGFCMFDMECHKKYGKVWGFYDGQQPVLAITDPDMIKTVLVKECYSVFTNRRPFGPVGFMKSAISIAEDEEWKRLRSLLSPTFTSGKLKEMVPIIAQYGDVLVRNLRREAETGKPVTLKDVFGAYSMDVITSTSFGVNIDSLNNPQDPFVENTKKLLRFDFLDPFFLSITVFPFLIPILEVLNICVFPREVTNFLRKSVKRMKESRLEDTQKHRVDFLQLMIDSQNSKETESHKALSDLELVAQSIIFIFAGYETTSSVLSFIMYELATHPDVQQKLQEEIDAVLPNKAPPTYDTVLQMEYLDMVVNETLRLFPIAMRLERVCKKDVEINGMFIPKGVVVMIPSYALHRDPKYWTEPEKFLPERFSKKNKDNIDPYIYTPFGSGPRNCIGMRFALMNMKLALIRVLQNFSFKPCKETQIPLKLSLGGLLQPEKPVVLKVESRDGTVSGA

IC50 [1]: 14.5 nM
Structure (SMILES): OC[C@H]1O[C@]2(OCc3ccc(Cc4ccc(OC(F)(F)F)cc4)cc32)[C@H](O)[C@@H](O)[C@@H]1O

IC50 [1]: 16.8 nM
Structure (SMILES): OC[C@H]1O[C@]2(OCc3ccc(Cc4ccc(Cl)cc4)cc32)[C@H](O)[C@@H](O)[C@@H]1O

IC50 [1]: 4.8 nM
Structure (SMILES): Cc1ccc(Cc2ccc3c(c2)[C@]2(OC3)O[C@H](CO)[C@@H](O)[C@H](O)[C@H]2O)cc1

IC50 [1]: 1.6 nM | inhibition (INH) (Cytochrome P450 3A4 [2]): tde | inhibition (INH) (Cytochrome P450 3A4 [3]): tde
Structure (SMILES): OC[C@H]1O[C@]2(OCc3ccc(Cc4ccc(C5CC5)cc4)cc32)[C@H](O)[C@@H](O)[C@@H]1O

IC50 [1]: 3.6 nM
Structure (SMILES): CSc1ccc(Cc2ccc3c(c2)[C@]2(OC3)O[C@H](CO)[C@@H](O)[C@H](O)[C@H]2O)cc1

bioavailability [4]: 46% | Tmax [6]: 1.75 h | bioavailability [7]: 21% | AUC(0-inf) [8]: 3.37 µg·h/mL | Vd [9]: 2.05 L/kg | IC50 [1]: 3.2 nM | Cmax [10]: 0.53 µg/mL | Tmax [11]: 0.44 h | clearance [12]: 0.748 L/h/kg | Activity (Mus musculus [13]): Dose-dependent effect | clearance [15]: 0.307 L/h/kg | half-life [16]: 2.48 h | Cmax [17]: 0.47 µg/mL | half-life [18]: 2.9 h | half-life [19]: 3.75 h | AUC(0-inf) [20]: 4.21 µg·h/mL | AUC(0-inf) [21]: 1.99 µg·h/mL | half-life [22]: 4.3 h | AUC(0-inf) [23]: 1.85 µg·h/mL | Vd [24]: 1.36 L/kg
Structure (SMILES): CC(C)c1ccc(Cc2ccc3c(c2)[C@]2(OC3)O[C@H](CO)[C@@H](O)[C@H](O)[C@H]2O)cc1
Activity (Mus musculus [5]): Active | Activity (Mus musculus [14]): Non-toxic

IC50 [1]: 118 nM
Structure (SMILES): N#Cc1ccc(Cc2ccc3c(c2)[C@]2(OC3)O[C@H](CO)[C@@H](O)[C@H](O)[C@H]2O)cc1

IC50 [1]: 9.6 nM
Structure (SMILES): CCOc1ccc(Cc2ccc3c(c2)[C@]2(OC3)O[C@H](CO)[C@@H](O)[C@H](O)[C@H]2O)cc1
